In ChEMBL document CHEMBL4400523, “Synthesis of novel pyrido[1,2-c]pyrimidine derivatives with rigidized tryptamine moiety as potential SSRI and 5-HT1A receptor ligands” (Eur J Med Chem, 2019):
Active and inactive are the calls of the source. The rule behind the calls is not given here.

Key:
[1] = molecular target: T1, 5-hydroxytryptamine receptor 1A (Homo sapiens, UniProt P08908); experiment: Displacement of [3H]-8-OH-DPAT from recombinant human 5HT1A receptor expressed in CHO cell membranes measured after 60 mins by microbeta scintillation counting analysis
T1 sequence (P08908 whole entry): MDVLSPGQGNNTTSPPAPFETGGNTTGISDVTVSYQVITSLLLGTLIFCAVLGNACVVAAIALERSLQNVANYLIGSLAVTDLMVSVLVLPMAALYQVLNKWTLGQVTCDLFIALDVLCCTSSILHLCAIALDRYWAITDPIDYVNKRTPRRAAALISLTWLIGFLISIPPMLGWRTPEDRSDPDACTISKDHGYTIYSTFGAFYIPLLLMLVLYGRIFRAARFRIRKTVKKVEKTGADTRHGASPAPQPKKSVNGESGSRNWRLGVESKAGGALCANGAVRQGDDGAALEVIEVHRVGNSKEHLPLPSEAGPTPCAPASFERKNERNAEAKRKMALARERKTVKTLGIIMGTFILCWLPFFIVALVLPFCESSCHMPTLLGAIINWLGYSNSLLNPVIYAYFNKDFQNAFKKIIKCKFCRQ

[2] = molecular target: Sodium-dependent serotonin transporter (Rattus norvegicus, UniProt P31652); experiment: Displacement of [3H]-citalopram from SERT in rat cortex tissue measured after 60 mins by microbeta scintillation counting analysis
In short: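 Rat cortex tissue suspension with 1.0 nM [3H]-citalopram in 50 mM Tris pH 7.7, 150 mM NaCl, 5 mM KCl. Incubated 60 min at 24 °C, in duplicate. GF/B filtration, scintillation counting. One-site fit, Ki via Cheng–Prusoff with in-house Kd.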

[3] = molecular target: D(2) dopamine receptor (Homo sapiens, UniProt P14416); experiment: Displacement of [3H]-raclopride from recombinant human D2 receptor expressed in HEK293 cells measured after 1 hr by microbeta scintillation counting analysis; format: cell-based
[4] = tested on: Mus musculus; experiment: Induction of hypothermia in CD-1 mouse assessed as change in body temperature at 20 mg/kg, ip measured after 60 mins by thermometric method; format: functional, organism-based
In short: (§1)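 Male CD-1 mice (23–40 g), 6–8 per dose, given compound ip in 10% aqueous DMSO (10 mL/kg). Rectal temperature was read by thermometer 30, 60, 90 and 120 min after dosing. Results are expressed as change from basal temperature at experiment start. Analysis by Dunnett's test.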

[5] = tested on: Mus musculus; experiment: Induction of hypothermia in CD-1 mouse assessed as change in body temperature at 20 mg/kg, ip measured after 120 mins by thermometric method; format: functional, organism-based; in short: as §1
[6] = tested on: Mus musculus; experiment: Induction of hypothermia in CD-1 mouse assessed as change in body temperature at 5 mg/kg, ip measured after 60 mins by thermometric method; format: functional, organism-based; in short: as §1
[7] = tested on: Mus musculus; experiment: Induction of hypothermia in CD-1 mouse assessed as change in body temperature at 20 mg/kg, ip measured after 60 mins in presence of WAY100635 by thermometric method; format: functional, organism-based
[8] = tested on: Mus musculus; experiment: Induction of hypothermia in CD-1 mouse assessed as change in body temperature at 20 mg/kg, ip measured after 90 mins by thermometric method; format: functional, organism-based; in short: as §1
[9] = molecular target: 5-hydroxytryptamine receptor 2A (Homo sapiens, UniProt P28223); experiment: Displacement of [3H]-ketanserin from recombinant human 5HT2A receptor expressed in HEK293 cells measured after 1.5 hrs by microbeta scintillation counting analysis; format: cell-based
[10] = tested on: Mus musculus; experiment: Induction of hypothermia in CD-1 mouse assessed as change in body temperature at 20 mg/kg, ip measured after 30 mins in presence of WAY100635 by thermometric method; format: functional, organism-based
[11] = tested on: Mus musculus; experiment: Induction of hypothermia in CD-1 mouse assessed as change in body temperature at 5 mg/kg, ip measured after 30 mins by thermometric method; format: functional, organism-based; in short: as §1
[12] = molecular target: 5-hydroxytryptamine receptor 6 (Homo sapiens, UniProt P50406); experiment: Displacement of [3H]-LSD from recombinant human 5HT6 receptor expressed in HEK293 cells measured after 1 hr by microbeta scintillation counting analysis; format: cell-based
[13] = molecular target: 5-hydroxytryptamine receptor 7 (Homo sapiens, UniProt P34969); experiment: Displacement of [3H]-5-CT from recombinant human 5HT7 receptor expressed in HEK293 cells measured after 1 hr by microbeta scintillation counting analysis; format: cell-based
[14] = tested on: Mus musculus; experiment: Induction of hypothermia in CD-1 mouse assessed as change in body temperature at 20 mg/kg, ip measured after 30 mins by thermometric method; format: functional, organism-based; in short: as §1
[15] = Half life in human liver microsomes at 1 uM by LC-MS analysis; format: ADME, Microsome
In short: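 Compound at 1 μM incubated at 37 °C with 1 mg/mL pooled human liver microsomes and 100 μM NADPH in 0.1 M potassium phosphate pH 7.4, after 5-min preincubation. Samples taken at 0, 5, 10, 15, 30 min and quenched in ice-cold acetonitrile with buspirone internal standard. No-NADPH controls were run. Parent measured by LC-ESI(+)-MS of [M+H+]; half-life reported.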

[16] = tested on: Mus musculus; experiment: Induction of hypothermia in CD-1 mouse assessed as change in body temperature at 5 mg/kg, ip measured after 90 mins by thermometric method; format: functional, organism-based; in short: as §1
[17] = tested on: Mus musculus; experiment: Induction of hypothermia in CD-1 mouse assessed as change in body temperature at 5 mg/kg, ip measured after 120 mins by thermometric method; format: functional, organism-based; in short: as §1
[18] = tested on: Mus musculus; experiment: Inhibition of 8-OH-DPAT-induced hypothermia in CD-1 mouse assessed change in body temperature at 20 mg/kg, ip measured after 45 mins by thermometric method (reference value: -2.6 +/- 0.2 deg C); format: functional, organism-based
[19] = tested on: Mus musculus; experiment: Inhibition of 8-OH-DPAT-induced hypothermia in CD-1 mouse assessed change in body temperature at 20 mg/kg, ip measured after 60 mins by thermometric method (reference value: -2.4 +/- 0.3 deg C); format: functional, organism-based
[20] = tested on: Mus musculus; experiment: Inhibition of 8-OH-DPAT-induced hypothermia in CD-1 mouse assessed change in body temperature at 20 mg/kg, ip measured after 30 mins by thermometric method (reference value: -2.4 +/- 0.2 deg C); format: functional, organism-based
[21] = tested on: Mus musculus; experiment: Inhibition of 8-OH-DPAT-induced hypothermia in CD-1 mouse assessed change in body temperature at 20 mg/kg, ip measured after 15 mins by thermometric method (reference value: -1.9 +/- 0.2 deg C); format: functional, organism-based
[22] = tested on: Mus musculus; experiment: Antidepressant-like activity in CD-1 mouse assessed as decrease in immobility time at 20 mg/kg, ip measured after 30 mins by forced swim test; format: functional, organism-based
In short: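 Male CD-1 mice (23–40 g), 6–8 per dose, given test agent ip in 10% aqueous DMSO (10 mL/kg) 30 min before test. Mice were placed singly in glass cylinders (25 cm high, 10 cm diameter) holding 20 cm water at 23 °C for 6 min. Immobility (passive floating) was timed over the last 4 min after a 2-min adaptation. Analysis by Dunnett's test.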

5-hydroxytryptamine receptor 2A, sequence (P28223 whole entry): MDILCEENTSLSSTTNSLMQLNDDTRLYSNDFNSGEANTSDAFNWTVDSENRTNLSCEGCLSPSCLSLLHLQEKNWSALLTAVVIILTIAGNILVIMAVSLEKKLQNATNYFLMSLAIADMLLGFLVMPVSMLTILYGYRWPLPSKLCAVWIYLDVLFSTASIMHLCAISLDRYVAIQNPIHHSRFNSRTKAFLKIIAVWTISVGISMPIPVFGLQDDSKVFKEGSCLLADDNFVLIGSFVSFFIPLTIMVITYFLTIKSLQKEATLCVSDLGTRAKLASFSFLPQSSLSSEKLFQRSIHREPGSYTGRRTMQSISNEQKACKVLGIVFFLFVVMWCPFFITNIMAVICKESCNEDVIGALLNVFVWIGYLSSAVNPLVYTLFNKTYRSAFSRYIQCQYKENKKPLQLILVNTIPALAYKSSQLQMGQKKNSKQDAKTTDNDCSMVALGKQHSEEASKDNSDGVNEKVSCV
5-hydroxytryptamine receptor 7, sequence (P34969 whole entry): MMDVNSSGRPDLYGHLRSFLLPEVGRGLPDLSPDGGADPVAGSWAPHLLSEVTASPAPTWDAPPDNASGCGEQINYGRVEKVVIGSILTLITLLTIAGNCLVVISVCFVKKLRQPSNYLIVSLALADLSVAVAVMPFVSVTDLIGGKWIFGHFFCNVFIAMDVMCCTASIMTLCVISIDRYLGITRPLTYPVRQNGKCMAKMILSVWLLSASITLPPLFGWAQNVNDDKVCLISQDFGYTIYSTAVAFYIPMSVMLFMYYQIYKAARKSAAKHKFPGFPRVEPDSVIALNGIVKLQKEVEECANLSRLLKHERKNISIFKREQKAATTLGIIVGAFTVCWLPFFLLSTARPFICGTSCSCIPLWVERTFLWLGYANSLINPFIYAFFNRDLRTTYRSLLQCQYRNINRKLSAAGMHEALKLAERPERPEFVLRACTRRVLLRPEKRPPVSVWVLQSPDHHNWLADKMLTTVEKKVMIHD
D(2) dopamine receptor, sequence (P14416 whole entry): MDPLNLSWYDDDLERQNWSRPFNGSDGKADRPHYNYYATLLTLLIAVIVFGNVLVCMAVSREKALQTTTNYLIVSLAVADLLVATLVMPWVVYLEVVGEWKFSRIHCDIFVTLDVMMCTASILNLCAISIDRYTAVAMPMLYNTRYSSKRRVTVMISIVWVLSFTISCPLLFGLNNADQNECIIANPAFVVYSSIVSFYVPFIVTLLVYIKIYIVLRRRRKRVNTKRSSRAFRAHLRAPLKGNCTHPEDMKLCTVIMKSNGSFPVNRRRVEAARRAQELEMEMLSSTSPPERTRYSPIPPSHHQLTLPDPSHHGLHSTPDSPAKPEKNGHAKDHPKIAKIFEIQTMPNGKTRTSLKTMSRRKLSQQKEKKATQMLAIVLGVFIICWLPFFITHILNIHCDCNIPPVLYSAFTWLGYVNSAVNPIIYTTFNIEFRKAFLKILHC
Sodium-dependent serotonin transporter, sequence (P31652 whole entry): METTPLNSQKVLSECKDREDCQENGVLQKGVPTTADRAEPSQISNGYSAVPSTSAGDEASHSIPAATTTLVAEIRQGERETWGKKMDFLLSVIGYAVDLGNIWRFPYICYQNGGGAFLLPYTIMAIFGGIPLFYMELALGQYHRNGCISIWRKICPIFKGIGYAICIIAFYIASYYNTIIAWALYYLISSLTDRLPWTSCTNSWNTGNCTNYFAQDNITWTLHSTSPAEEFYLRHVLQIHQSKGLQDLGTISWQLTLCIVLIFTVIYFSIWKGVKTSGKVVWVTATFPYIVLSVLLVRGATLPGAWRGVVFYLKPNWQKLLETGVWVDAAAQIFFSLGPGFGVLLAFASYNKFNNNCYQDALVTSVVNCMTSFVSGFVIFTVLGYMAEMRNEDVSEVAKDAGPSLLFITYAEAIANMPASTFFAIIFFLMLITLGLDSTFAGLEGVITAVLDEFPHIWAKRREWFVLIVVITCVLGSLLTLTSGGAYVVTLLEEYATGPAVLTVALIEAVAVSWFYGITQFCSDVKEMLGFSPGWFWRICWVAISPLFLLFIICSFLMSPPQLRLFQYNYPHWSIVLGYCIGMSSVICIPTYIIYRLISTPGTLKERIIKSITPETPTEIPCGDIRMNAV
5-hydroxytryptamine receptor 6, sequence (P50406 whole entry): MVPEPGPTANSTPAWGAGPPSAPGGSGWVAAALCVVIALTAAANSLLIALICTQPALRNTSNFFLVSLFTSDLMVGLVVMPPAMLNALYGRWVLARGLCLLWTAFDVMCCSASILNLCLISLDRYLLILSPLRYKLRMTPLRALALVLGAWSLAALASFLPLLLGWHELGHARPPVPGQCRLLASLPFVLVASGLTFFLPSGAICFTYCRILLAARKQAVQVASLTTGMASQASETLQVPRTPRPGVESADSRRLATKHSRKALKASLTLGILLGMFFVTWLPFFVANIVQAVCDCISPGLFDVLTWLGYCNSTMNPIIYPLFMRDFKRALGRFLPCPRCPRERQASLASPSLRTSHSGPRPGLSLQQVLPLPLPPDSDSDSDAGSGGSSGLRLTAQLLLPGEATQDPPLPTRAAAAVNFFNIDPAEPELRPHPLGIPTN

| Structure (SMILES) | Ki [1] [nM] | Ki [2] [nM] | further results |
| --- | --- | --- | --- |
| Cc1ccccc1-c1c(=O)n(CCCCN2CCCC(c3c[nH]c4ccccc34)C2)c(=O)n2ccccc12 (stereo not given) | 102 | 76 |  |
| O=c1c(-c2ccccc2Cl)c2ccccn2c(=O)n1CCCCN1CCCC(c2c[nH]c3ccc(F)cc23)C1 (stereo not given) | 378 | 255 |  |
| O=c1c(-c2ccccc2F)c2ccccn2c(=O)n1CCCCN1CCCC(c2c[nH]c3ccc(F)cc23)C1 (stereo not given) | 218 | 115 |  |
| O=c1c(-c2ccccc2Cl)c2ccccn2c(=O)n1CCCCN1CCCC(c2c[nH]c3ccccc23)C1 (stereo not given) | 50 | 103 |  |
| COc1ccc2[nH]cc(C3CCCN(CCCCn4c(=O)c(-c5ccccc5)c5ccccn5c4=O)C3)c2c1 (stereo not given) | 261 | 248 |  |
| Cc1ccc(-c2c(=O)n(CCCCN3CCCC(c4c[nH]c5ccccc45)C3)c(=O)n3ccccc23)cc1 (stereo not given) | 63 | 207 |  |
| COc1ccc2[nH]cc(C3CCCN(CCCCn4c(=O)c(-c5ccc(F)cc5)c5ccccn5c4=O)C3)c2c1 (stereo not given) | 281 | 192 |  |
| Cc1ccc(-c2c(=O)n(CCCCN3CCCC(c4c[nH]c5ccc(F)cc45)C3)c(=O)n3ccccc23)cc1 (stereo not given) | 136 | 135 |  |
| O=c1c(-c2ccc(Cl)cc2)c2ccccn2c(=O)n1CCCCN1CCCC(c2c[nH]c3ccccc23)C1 (stereo not given) | 294 | 82 |  |
| O=c1c(-c2ccc(F)cc2)c2ccccn2c(=O)n1CCCCN1CCCC(c2c[nH]c3ccccc23)C1 (stereo not given) | 46 | 46 | Ki [3]: 963 nM; deltaT [18]: -1.3 °C; deltaT [4]: 0.5 °C; deltaT [5]: 0.1 °C; deltaT [6]: 0.4 °C; deltaT [19]: -1.3 °C; deltaT [8]: 0.2 °C; Ki [9]: 435 nM; deltaT [11]: 0.4 °C; Ki [12]: 697 nM; Ki [13]: 1440 nM; deltaT [20]: -1.2 °C; deltaT [14]: -0.2 °C; half-life at 1 µM [15]: 5.53 min; deltaT [21]: -1.2 °C; deltaT [16]: 0.3 °C; deltaT [17]: 0.2 °C |
| COc1ccccc1-c1c(=O)n(CCCCN2CCCC(c3c[nH]c4ccccc34)C2)c(=O)n2ccccc12 (stereo not given) | 132 | 411 |  |
| O=c1c(-c2ccc(Cl)cc2)c2ccccn2c(=O)n1CCCCN1CCCC(c2c[nH]c3ccc(F)cc23)C1 (stereo not given) | 155 | 86 |  |
| O=c1c(-c2ccc(F)cc2)c2ccccn2c(=O)n1CCCCN1CCCC(c2c[nH]c3ccc(F)cc23)C1 (stereo not given) | 147 | 30 |  |
| Cc1ccccc1-c1c(=O)n(CCCCN2CCCC(c3c[nH]c4ccc(F)cc34)C2)c(=O)n2ccccc12 (stereo not given) | 376 | 338 |  |
| COc1ccc(-c2c(=O)n(CCCCN3CCCC(c4c[nH]c5ccc(F)cc45)C3)c(=O)n3ccccc23)cc1 (stereo not given) | 140 | 27 |  |
| COc1ccccc1-c1c(=O)n(CCCCN2CCCC(c3c[nH]c4ccc(F)cc34)C2)c(=O)n2ccccc12 (stereo not given) | 80 | 118 |  |
| COc1ccc2[nH]cc(C3CCCN(CCCCn4c(=O)c(-c5ccccc5C)c5ccccn5c4=O)C3)c2c1 (stereo not given) | 476 | 87 |  |

Continued, in another order:

| Ki [1] [nM] | Ki [2] [nM] | Structure (SMILES) | further results |
| --- | --- | --- | --- |
| 69 | 386 | COc1ccc2[nH]cc(C3CCCN(CCCCn4c(=O)c(-c5ccccc5OC)c5ccccn5c4=O)C3)c2c1 (stereo not given) |  |
| 42 | 41 | COc1ccc(-c2c(=O)n(CCCCN3CCCC(c4c[nH]c5ccccc45)C3)c(=O)n3ccccc23)cc1 (stereo not given) | Ki [3]: 1130 nM; deltaT [4]: 0.3 °C; deltaT [5]: 0.3 °C; deltaT [6]: 0.4 °C; deltaT [7]: -0.7 °C; deltaT [8]: 0 °C; Ki [9]: 21 nM; deltaT [10]: -1.4 °C; deltaT [11]: 0.3 °C; Ki [12]: 1710 nM; Ki [13]: 1920 nM; deltaT [14]: -1.6 °C; half-life at 1 µM [15]: 7.4 min; deltaT [16]: 0.4 °C; deltaT [17]: 0.5 °C |
| 130 | 1670 | COc1ccc2[nH]cc(C3CCCN(CCCCn4c(=O)c(-c5ccccc5F)c5ccccn5c4=O)C3)c2c1 (stereo not given) |  |
| 257 | 490 | COc1ccc2[nH]cc(C3CCCN(CCCCn4c(=O)c(-c5ccc(Cl)cc5)c5ccccn5c4=O)C3)c2c1 (stereo not given) |  |
| 333 | 173 | COc1ccc2[nH]cc(C3CCCN(CCCCn4c(=O)c(-c5ccc(C)cc5)c5ccccn5c4=O)C3)c2c1 (stereo not given) |  |
| 53 | 240 | O=c1c(-c2ccccc2F)c2ccccn2c(=O)n1CCCCN1CCCC(c2c[nH]c3ccccc23)C1 (stereo not given) |  |
| 209 | 8 | O=c1c(-c2ccccc2)c2ccccn2c(=O)n1CCCCN1CCCC(c2c[nH]c3ccc(F)cc23)C1 (stereo not given) |  |
| 176 | 459 | COc1ccc2[nH]cc(C3CCCN(CCCCn4c(=O)c(-c5ccccc5Cl)c5ccccn5c4=O)C3)c2c1 (stereo not given) |  |
| 22 | 68 | O=c1c(-c2ccccc2)c2ccccn2c(=O)n1CCCCN1CCCC(c2c[nH]c3ccccc23)C1 (stereo not given) | Ki [3]: 17700 nM; deltaT [4]: -0.3 °C; deltaT [5]: 0.2 °C; deltaT [6]: -0.4 °C; deltaT [7]: 0.1 °C; deltaT [8]: 0.1 °C; Ki [9]: 433 nM; Activity [22]: inactive; deltaT [10]: 0 °C; deltaT [11]: -0.1 °C; Ki [12]: 435 nM; Ki [13]: 1110 nM; deltaT [14]: -0.9 °C; half-life at 1 µM [15]: 6.12 min; deltaT [16]: -0.5 °C; deltaT [17]: -0.8 °C |
